{"data": "Assay results pooled from the literature", "target": "Cyclin-dependent kinase 7 (CDK7, Homo sapiens, UniProt P50613)", "note": "Each line is one published result; the experiments were not run side by side."}
{"SMILES": "CCC(=N\\O)/C(C)=C/c1ccc(F)cc1", "test": "cell-free assay, competition with immobilised ligand", "setting": "1 µM", "remaining binding [%]": 60}
{"SMILES": "C[C@@H]1CCN(c2nccc(-c3cnn4ncccc34)n2)C1", "test": "binding", "setting": "1 µM", "remaining binding [%]": 35}
{"SMILES": "Cc1c(C(=O)O)cc(-c2ccc(C3CCNCC3)cc2)c2ccc(-c3ccc(C(F)(F)F)cc3)cc12", "test": "binding, competition with immobilised ligand", "setting": "1 µM", "remaining binding [%]": 97}
{"SMILES": "c1cncc(-c2cccc(Nc3nccc(NC4CCCCC4)n3)c2)c1", "test": "binding, competition with immobilised ligand", "setting": "10 µM", "remaining binding [%]": 46}
{"SMILES": "O=C(NCCCN1CCOCC1)c1ccc(Nc2nccc(-c3cc4ccccc4s3)n2)cc1", "test": "binding, competition with immobilised ligand", "setting": "1 µM", "remaining binding [%]": 40}
{"SMILES": "C[C@@H]1CN(c2ccc3ncc(-c4ccc5[nH]nc(C6CC6)c5c4)n3n2)C[C@H](C)O1", "test": "binding, competition with immobilised ligand", "setting": "50 nM", "remaining binding [%]": 88}
{"SMILES": "Nc1ncc2c(n1)-c1c([nH]c3ccc(C#CC4CC4)cc13)CCCC2", "test": "binding, competition with immobilised ligand", "setting": "1 µM", "remaining binding [%]": 92}
{"SMILES": "N#Cc1ccccc1CSc1nnc2c(n1)[nH]c1ccccc12", "test": "binding, competition with immobilised ligand", "setting": "10 µM", "remaining binding [%]": 94}
{"SMILES": "COc1ncc2cc3ccccc3nc2c1C#N", "test": "cell-free assay, competition with immobilised ligand", "setting": "5 µM", "remaining binding [%]": 100}
{"SMILES": "O=C(O)[C@@H]1[C@@H](Cn2nnc3ccccc3c2=O)CC[C@H]1C(=O)c1ccc(OCCC2CCOCC2)cc1", "test": "cell-free assay, competition with immobilised ligand", "setting": "1 µM", "remaining binding [%]": 86}
{"SMILES": "CN(CCCC(F)(F)F)c1nccc(-c2cnn3ncccc23)n1", "test": "binding", "setting": "1 µM", "remaining binding [%]": 87}
{"SMILES": "O=C(c1ccc(Nc2ncc(Cl)c(-c3cc4ccccc4s3)n2)cc1)N1CCC(N2CCCC2)CC1", "test": "binding, competition with immobilised ligand", "setting": "1 µM", "remaining binding [%]": 1.5}
{"SMILES": "COc1cnc(Nc2cccc(S(N)(=O)=O)c2)nc1N1CCN(c2ccccc2)C(=O)C1", "test": "binding, competition with immobilised ligand", "setting": "1 µM", "remaining binding [%]": 73}
{"SMILES": "CN(C)c1nccc(-c2cnc3ncccn23)n1", "test": "binding", "setting": "1 µM", "remaining binding [%]": 29}
{"SMILES": "CS(=O)(=O)NCC[C@H](NC(=O)c1cncc2c1cnn2-c1ccc(F)cc1)c1ccnc(S(C)(=O)=O)c1", "test": "cell-free assay, competition with immobilised ligand", "setting": "1 µM", "remaining binding [%]": 100}
